Data taken from article PMC3823688 (Journal of medicinal chemistry, 2013).
In brackets after ≈: the same amount, converted by molar mass. Where two headings read alike, the source gives them in different places.

Legend:
[1] = target: ANT(4') (Staphylococcus aureus, UniProt P05057); assay: nucleotidylation of compounds by ANT; assay type: biochemical, S. aureus; conditions: initial rate normalized to 1 = 100%; 100 µM compound
[2] = system: E. coli S30 extracts (E. coli ribosomes); assay: in vitro prokaryotic translation assay; assay type: biochemical
[3] = system: tested bacterial strains; assay: organism not typed; assay type: cell-based
[4] = system: AAC(6')-Ib'; assay: acetylation of compounds by AAC; assay type: biochemical; conditions: for relative activity of AAC(6')-Ib' on compound: initial rate normalized to 1 = 100%, 100 µM compound; for times less prone to deactivation by AAC(6')-Ib' than 1: relative to 1, stated jointly for both AAC(6') enzymes
Method in brief: (§1)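 Acetyltransferase activity followed at 412 nm by Ellman's method, with CoASH release coupled to DTNB (2 mM), at 25 °C. Mix: test compound 100 µM, AcCoA 150 µM, enzyme 0.5 µM. Buffer: 50 mM MES pH 6.6 for AAC(6')/APH(2"), 50 mM Tris pH 7.5 for AAC(6')-Ib'. Read every 30 s for 1 h. Initial rates from first 2–5 min, normalized to parent aminoglycoside; triplicate.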

[5] = target: AAC(6')/APH(2") (Staphylococcus aureus, UniProt P0A0C1); assay: acetylation of compounds by AAC; assay type: biochemical; conditions: for relative activity of AAC(6')/APH(2") (acetyltransferase) on compound: initial rate normalized to 1 = 100%, 100 µM compound; for times less prone to deactivation by AAC(6')/APH(2") than 1: relative to 1, stated jointly for both AAC(6') enzymes
Method in brief: as §1

[6] = system: Tetrahymena ribozyme; conditions: compared to parent antibiotic 1; cited from earlier work
[7] = target: chloramphenicol nitroreductase (CNR) (Haemophilus influenzae, UniProt Q57431); assay: reduction of compounds by CNR; assay type: biochemical, H. influenzae; conditions: for relative activity of CNR on compound: initial rate normalized to 3 = 100%, 100 µM compound
[8] = target: chloramphenicol phosphotransferase (CPT) (Streptomyces venezuelae, UniProt Q56148); assay: phosphorylation of compounds by CPT; assay type: biochemical; conditions: compared to 3
[9] = system: S. aureus ATCC 29213; assay: MIC determination by double-dilution; assay type: cell-based, Staphylococcus aureus

Chain of AAC(6')/APH(2") (P0A0C1 whole entry): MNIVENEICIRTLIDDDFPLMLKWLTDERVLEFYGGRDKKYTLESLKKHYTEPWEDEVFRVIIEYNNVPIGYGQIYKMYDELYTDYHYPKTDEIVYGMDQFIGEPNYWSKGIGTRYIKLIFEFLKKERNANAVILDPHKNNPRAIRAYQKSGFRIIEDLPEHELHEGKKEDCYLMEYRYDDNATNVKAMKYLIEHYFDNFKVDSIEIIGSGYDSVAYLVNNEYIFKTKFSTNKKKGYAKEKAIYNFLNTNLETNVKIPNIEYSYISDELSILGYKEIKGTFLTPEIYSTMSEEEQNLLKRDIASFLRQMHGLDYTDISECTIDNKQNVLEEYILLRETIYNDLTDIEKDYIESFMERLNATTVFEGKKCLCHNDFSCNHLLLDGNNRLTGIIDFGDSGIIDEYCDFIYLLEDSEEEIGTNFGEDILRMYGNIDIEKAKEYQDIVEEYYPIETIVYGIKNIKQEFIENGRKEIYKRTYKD
Chain of chloramphenicol nitroreductase (CNR) (Q57431 whole entry): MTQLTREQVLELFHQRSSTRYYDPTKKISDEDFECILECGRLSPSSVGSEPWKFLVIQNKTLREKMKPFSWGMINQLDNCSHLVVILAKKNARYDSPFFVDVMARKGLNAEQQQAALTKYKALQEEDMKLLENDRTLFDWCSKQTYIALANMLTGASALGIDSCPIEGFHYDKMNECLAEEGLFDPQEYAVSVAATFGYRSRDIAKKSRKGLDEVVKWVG
Chain of ANT(4') (P05057 whole entry): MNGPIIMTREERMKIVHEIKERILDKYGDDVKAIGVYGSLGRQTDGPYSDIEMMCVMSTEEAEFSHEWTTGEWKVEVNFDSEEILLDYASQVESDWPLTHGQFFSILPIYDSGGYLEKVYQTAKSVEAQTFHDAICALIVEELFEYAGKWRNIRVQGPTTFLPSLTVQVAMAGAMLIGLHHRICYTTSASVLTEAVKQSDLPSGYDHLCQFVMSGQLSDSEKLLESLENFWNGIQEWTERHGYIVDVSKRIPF
Chain of chloramphenicol phosphotransferase (CPT) (Q56148 5-178): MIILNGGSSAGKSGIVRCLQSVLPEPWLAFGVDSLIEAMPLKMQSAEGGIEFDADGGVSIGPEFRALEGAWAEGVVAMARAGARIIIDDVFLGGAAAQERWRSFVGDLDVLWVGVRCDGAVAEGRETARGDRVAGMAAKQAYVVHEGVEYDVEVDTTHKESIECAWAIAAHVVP

For NC[C@H]1O[C@H](O[C@H]2[C@H](O)[C@@H](O[C@H]3O[C@H](CO)[C@@H](O)[C@H](N)[C@H]3O)[C@H](N)C[C@@H]2N)[C@H](N)C[C@@H]1O [Compound 1, tobramycin, reference compound], the “relative activity of ANT(4') on compound” value [1] was 100%.

For NC[C@H]1O[C@H](O[C@H]2[C@H](O)[C@@H](O[C@@H]3O[C@H](CSCCOCCS)[C@@H](O)[C@H](N)[C@H]3O)[C@H](N)C[C@@H]2N)[C@H](N)C[C@@H]1O [Compound 6], the “relative activity of ANT(4') on compound” value [1] was 49%.

In the case of CCC[C@@H]1C[C@@H](C(=O)N[C@H]([C@H]2O[C@H](SC)[C@H](O)[C@@H](O)[C@H]2O)[C@@H](C)SCCOCCS)N(C)C1 [Compound 9], the “IC50 fold higher than that of parent antibiotic 2, in vitro translation” value ([2]; relative to 2, less potent) is reported as “at least 5 fold” and the MIC ([3]; read-out: MIC values against seven of the tested strains) is reported as 1.2 to 9.4 µg/mL (≈ 2.28 to 17.8 µM).

CCC[C@@H]1C[C@@H](C(=O)NC([C@H]2O[C@H](SC)[C@H](O)[C@@H](O)[C@H]2O)[C@@H](C)SCCOCCSSCCOCCS[C@H](C)C(NC(=O)[C@@H]2C[C@@H](CCC)CN2C)[C@H]2O[C@H](SC)[C@H](O)[C@@H](O)[C@H]2O)N(C)C1 (stereo partly shown) [Compound 10] gave an MIC ([3]; read-out: MICs against eight of the tested bacterial strains) of 0.6 to 9.4 µg/mL (≈ 0.571 to 8.94 µM).

In the case of O=C(CSCCOCCS)N[C@H](CO)[C@H](O)c1ccc([N+](=O)[O-])cc1 [Compound 13], the “fold less potent than parent antibiotic 3 in in vitro translation” value ([2]; relative to 3) is reported as about 8 fold.

With NC[C@H]1O[C@H](O[C@H]2[C@H](O)[C@@H](O[C@@H]3O[C@H](CSCCOCCSSCCOCCSC[C@H]4O[C@@H](O[C@@H]5[C@@H](O)[C@H](O[C@H]6O[C@H](CN)[C@@H](O)C[C@H]6N)[C@@H](N)C[C@H]5N)[C@H](O)[C@@H](N)[C@@H]4O)[C@@H](O)[C@H](N)[C@H]3O)[C@H](N)C[C@@H]2N)[C@H](N)C[C@@H]1O [Compound 16] the “relative activity of AAC(6')-Ib' on compound” value [4] was 39%, the “times less prone to deactivation by AAC(6')-Ib' than 1” value [4] was 2.5–5 times and the “relative activity of AAC(6')/APH(2") (acetyltransferase) on compound” value (shortened to “relative activity of AAC(6')/APH(2")”) [5] was 34%. For the same compound, the “times less prone to deactivation by AAC(6')/APH(2") than 1” value [5] was 2.5–5 times and the “inhibition of the activity of the Tetrahymena ribozyme (in words)” value [6] was “significantly better inhibitor”.

With CCC[C@@H]1C[C@@H](C(=O)NC([C@H]2O[C@H](SC)[C@H](O)[C@@H](O)[C@H]2O)[C@@H](C)SCCOCCSSCCOCCSC[C@H]2O[C@@H](O[C@@H]3[C@@H](O)[C@H](O[C@H]4O[C@H](CN)[C@@H](O)C[C@H]4N)[C@@H](N)C[C@H]3N)[C@H](O)[C@@H](N)[C@@H]2O)N(C)C1 (stereo partly shown) [Compound 18] the “relative activity of AAC(6')-Ib' on compound” value [4] was 20%, the “times less prone to deactivation by AAC(6')-Ib' than 1” value [4] was 2.5–5 times and the “relative activity of AAC(6')/APH(2")” value [5] was 31%. The “times less prone to deactivation by AAC(6')/APH(2") than 1” value [5] was 2.5–5 times.

In the case of NC[C@H]1O[C@H](O[C@H]2[C@H](O)[C@@H](O[C@@H]3O[C@H](CSCCOCCSCC(=O)N[C@H](CO)[C@H](O)c4ccc([N+](=O)[O-])cc4)[C@@H](O)[C@H](N)[C@H]3O)[C@H](N)C[C@@H]2N)[C@H](N)C[C@@H]1O [Compound 20], the “relative activity of AAC(6')-Ib' on compound” value [4] is reported as 37%.

In the case of NC[C@H]1O[C@H](O[C@H]2[C@H](O)[C@@H](O[C@@H]3O[C@H](CSCCOCCSSCCOCCSCC(=O)N[C@H](CO)[C@H](O)c4ccc([N+](=O)[O-])cc4)[C@@H](O)[C@H](N)[C@H]3O)[C@H](N)C[C@@H]2N)[C@H](N)C[C@@H]1O [Compound 22], the “relative activity of AAC(6')-Ib' on compound” value [4] is reported as 31%, the “relative activity of AAC(6')/APH(2")” value [5] is reported as 34% and the “relative activity of CNR on compound” value [7] is reported as 117%.

With CCC[C@@H]1C[C@@H](C(=O)NC([C@H]2O[C@H](SC)[C@H](O)[C@@H](O)[C@H]2O)[C@@H](C)SCCOCCSCC(=O)N[C@H](CO)[C@H](O)c2ccc([N+](=O)[O-])cc2)N(C)C1 (stereo partly shown) [Compound 23] the “relative activity of CNR on compound” value [7] was 133%.

For CCC[C@@H]1C[C@@H](C(=O)NC([C@H]2O[C@H](SC)[C@H](O)[C@@H](O)[C@H]2O)[C@@H](C)SCCOCCSSCCOCCSCC(=O)N[C@@H](CO)[C@H](O)c2ccc([N+](=O)[O-])cc2)N(C)C1 (stereo partly shown) [Compound 24], the “relative activity of CNR on compound” value [7] was 174%.

In the case of O=C(CSCCOCCSCC(=O)N[C@H](CO)[C@H](O)c1ccc([N+](=O)[O-])cc1)N[C@H](CO)[C@H](O)c1ccc([N+](=O)[O-])cc1 [Compound 25], the “substrate quality for CNR (in words)” value ([7]; compared to 3) is reported as “poor substrate” and the “substrate quality for CPT (in words)” value [8] is reported as “poor substrate”.

In the case of O=C(CSCCOCCSSCCOCCSCC(=O)N[C@H](CO)[C@H](O)c1ccc([N+](=O)[O-])cc1)N[C@H](CO)[C@H](O)c1ccc([N+](=O)[O-])cc1 [Compound 26], the “fold more potent than 3 (MIC)” value [9] is reported as “approximately 16 fold” and the “relative activity of CNR on compound” value [7] is reported as 220%.
